Laboratory results: ChEMBL document CHEMBL1144251, “IKCa-channel blockers. Part 2: discovery of cyclohexadienes” (Bioorg Med Chem Lett, 2005)

Assay: Inhibitory concentration against rat Calcium-activated potassium channel (IKca)
Procedure, shortened: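 IC50 taken as the mean of at least two separate experiments, each run in triplicate.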

Structure (SMILES)	IC50
COC(=O)C1=C(C)CC2=C(C(=O)OC2)C1c1ccc(Cl)c(C(F)(F)F)c1 (stereo not given)	8 nM
COC(=O)C1=C(C)CC(C)=C(C(=O)OC)C1C1CCCCC1	> 1000 nM
COC(=O)C1=C(C)CC(C)=C(C(=O)OC)C1c1cccnc1	> 1000 nM
CCO/C(O)=C1/C(=O)CC2=C(C(=O)OC2)C1c1ccc(Cl)c(C(F)(F)F)c1 (stereo not given)	40 nM
CNC1=C(C(=O)OC)C(c2ccc(C(F)(F)F)cc2)C(C(=O)OC)=C(C)C1 (stereo not given)	200 nM
CNC1=C(C(=O)OC)C(c2cccc([N+](=O)[O-])c2)C2=C(COC2=O)C1 (stereo not given)	200 nM
COC(=O)C1=C(C)CC(C)=C(C(=O)OC)C1c1ccc(Cl)c(C(F)(F)F)c1	1.5 nM
CNC1=C(C(=O)OC)C(c2cccc(Cl)c2Cl)C2=C(COC2=O)C1 (stereo not given)	400 nM
COC(=O)C1=C(C)CC(C)=C(C(N)=O)C1c1ccc(Cl)c(C(F)(F)F)c1 (stereo not given)	30 nM
COC(=O)C1=C(C)CC(C)=C(C(=O)O)C1c1ccc(Cl)c(C(F)(F)F)c1 (stereo not given)	> 1000 nM

More lines, now with the values ahead:

IC50	Structure (SMILES)
200 nM	CCO/C(O)=C1/C(=O)CC2=C(C(=O)OC2)C1c1ccccc1Cl (stereo not given)
25 nM	CNC1=C(C(=O)OC)C(c2cccc([N+](=O)[O-])c2)C(C(=O)OC)=C(C)C1 (stereo not given)
> 1000 nM	COC(=O)C1=C(C)CC(C)=C(C(=O)OC(C)(C)C)C1c1ccc(Cl)c(C(F)(F)F)c1 (stereo not given)
100 nM	COC(=O)C1=C(C)CC(C)=C(C(=O)OC)C1c1cc(Cl)cc(Cl)c1
20 nM	CNC1=C(C(=O)OC)C(c2ccc([N+](=O)[O-])cc2)C(C(=O)OC)=C(C)C1 (stereo not given)
